In ChEMBL document CHEMBL1926530, “Novel pyrazolo[1,5-a]pyridines as p110α-selective PI3 kinase inhibitors: Exploring the benzenesulfonohydrazide SAR” (Bioorg Med Chem, 2012):
≈ marks a conversion by molar mass, not a printed value.

How the values were obtained:
[1] = molecular target: Phosphatidylinositol 4,5-bisphosphate 3-kinase catalytic subunit alpha isoform (Homo sapiens, UniProt P42336); experiment: Inhibition of recombinant PI3K p110alpha using L-alpha-phosphatidylinositol as substrate and [gamma33P]ATP after 60 mins by thin layer chromatographic technique
Sequence of Phosphatidylinositol 4,5-bisphosphate 3-kinase catalytic subunit alpha isoform (Homo sapiens, UniProt P42336) (P42336 whole entry, canonical isoform): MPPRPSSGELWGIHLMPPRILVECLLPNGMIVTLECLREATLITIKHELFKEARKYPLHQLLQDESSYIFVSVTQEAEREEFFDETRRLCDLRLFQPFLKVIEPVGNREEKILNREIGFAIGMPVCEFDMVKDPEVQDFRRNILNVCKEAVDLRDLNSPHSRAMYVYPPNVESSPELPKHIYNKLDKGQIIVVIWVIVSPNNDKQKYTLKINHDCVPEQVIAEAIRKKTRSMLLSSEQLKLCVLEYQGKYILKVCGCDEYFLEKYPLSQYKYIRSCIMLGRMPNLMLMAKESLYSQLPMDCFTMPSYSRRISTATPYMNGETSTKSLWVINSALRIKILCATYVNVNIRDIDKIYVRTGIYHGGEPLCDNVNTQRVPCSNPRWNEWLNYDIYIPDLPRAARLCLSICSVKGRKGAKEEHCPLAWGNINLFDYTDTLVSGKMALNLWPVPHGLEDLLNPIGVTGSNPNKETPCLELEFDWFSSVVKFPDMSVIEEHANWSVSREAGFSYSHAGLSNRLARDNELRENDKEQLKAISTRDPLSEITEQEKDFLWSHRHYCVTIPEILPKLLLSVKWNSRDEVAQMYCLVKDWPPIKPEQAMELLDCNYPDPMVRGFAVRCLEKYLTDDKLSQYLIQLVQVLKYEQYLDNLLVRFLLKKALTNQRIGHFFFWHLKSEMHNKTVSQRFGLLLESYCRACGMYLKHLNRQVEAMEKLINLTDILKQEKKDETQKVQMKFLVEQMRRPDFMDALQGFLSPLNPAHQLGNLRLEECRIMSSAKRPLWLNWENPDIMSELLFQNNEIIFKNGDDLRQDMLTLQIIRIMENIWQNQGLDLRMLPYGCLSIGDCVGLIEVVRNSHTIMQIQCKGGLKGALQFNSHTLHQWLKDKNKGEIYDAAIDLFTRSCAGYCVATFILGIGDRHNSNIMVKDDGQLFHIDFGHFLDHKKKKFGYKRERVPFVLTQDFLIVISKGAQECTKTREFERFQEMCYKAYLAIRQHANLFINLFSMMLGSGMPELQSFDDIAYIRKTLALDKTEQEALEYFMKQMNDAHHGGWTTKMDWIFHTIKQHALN
Outline: (§1)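 In-house recombinant enzyme (0.1 µg) with L-α-phosphatidylinositol in 40 mM Tris-HCl pH 7.4, 200 mM NaCl, 1 mM EDTA; DMSO 1% final. Started with 5 mM MgCl₂, 100 µM ATP plus [γ-³³P]ATP; 1 h at room temperature, stopped with 1 M HCl. Lipids extracted, separated by TLC, phosphorimaged. Nine inhibitor concentrations; two experiments, IC50 averaged.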

[2] = molecular target: Phosphatidylinositol 4,5-bisphosphate 3-kinase catalytic subunit beta isoform (Homo sapiens, UniProt P42338); experiment: Inhibition of recombinant PI3K p110beta using L-alpha-phosphatidylinositol as substrate and [gamma33P]ATP after 60 mins by thin layer chromatographic technique; outline: as §1
[3] = Cytotoxicity against human NZOV9 cells harboring PI3K p110alpha Y1021C mutant assessed as inhibition of [3H]thymidine incorporation measured after 5 days; format: functional, cell-based
Outline: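 Early-passage lines grown in α-MEM with insulin, transferrin, selenite and 5% FBS. Wells seeded with 1000 cells; inhibitor in dilution steps up to a maximum of 20. Five days under 5% O₂/5% CO₂/90% N₂, ³H-thymidine added for the last 6 h. Duplicates per dose; fit y = y₀ + ae^−bx; IC50 = 50% reduction in incorporation.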

[4] = Aqueous solubility of the compound; format: physicochemical; conditions: water
Outline: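 Solid mixed with water to make 2 mM, sonicated 15 min, centrifuged 13000 rpm for 6 min. Clear supernatant diluted 2-fold with water, recentrifuged and injected on HPLC. Peak area compared with a DMSO standard solution of the compound, correcting for dilution and injection volume.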

[5] = molecular target: T1, Phosphatidylinositol 4,5-bisphosphate 3-kinase catalytic subunit alpha isoform (Homo sapiens, UniProt P42336, H1047R); experiment: Inhibition of recombinant PI3K p110alpha H1047R mutant using L-alpha-phosphatidylinositol as substrate and [gamma33P]ATP after 60 mins by thin layer chromatographic technique
T1 sequence (P42336 whole entry H1047R, canonical isoform): as the sequence (P42336 whole entry, canonical isoform) above, with H1047R counted along it

[6] = molecular target: Phosphatidylinositol 4,5-bisphosphate 3-kinase catalytic subunit gamma isoform (Homo sapiens, UniProt P48736); experiment: Inhibition of PI3K p110gamma
Sequence of Phosphatidylinositol 4,5-bisphosphate 3-kinase catalytic subunit gamma isoform (P48736 whole entry, canonical isoform): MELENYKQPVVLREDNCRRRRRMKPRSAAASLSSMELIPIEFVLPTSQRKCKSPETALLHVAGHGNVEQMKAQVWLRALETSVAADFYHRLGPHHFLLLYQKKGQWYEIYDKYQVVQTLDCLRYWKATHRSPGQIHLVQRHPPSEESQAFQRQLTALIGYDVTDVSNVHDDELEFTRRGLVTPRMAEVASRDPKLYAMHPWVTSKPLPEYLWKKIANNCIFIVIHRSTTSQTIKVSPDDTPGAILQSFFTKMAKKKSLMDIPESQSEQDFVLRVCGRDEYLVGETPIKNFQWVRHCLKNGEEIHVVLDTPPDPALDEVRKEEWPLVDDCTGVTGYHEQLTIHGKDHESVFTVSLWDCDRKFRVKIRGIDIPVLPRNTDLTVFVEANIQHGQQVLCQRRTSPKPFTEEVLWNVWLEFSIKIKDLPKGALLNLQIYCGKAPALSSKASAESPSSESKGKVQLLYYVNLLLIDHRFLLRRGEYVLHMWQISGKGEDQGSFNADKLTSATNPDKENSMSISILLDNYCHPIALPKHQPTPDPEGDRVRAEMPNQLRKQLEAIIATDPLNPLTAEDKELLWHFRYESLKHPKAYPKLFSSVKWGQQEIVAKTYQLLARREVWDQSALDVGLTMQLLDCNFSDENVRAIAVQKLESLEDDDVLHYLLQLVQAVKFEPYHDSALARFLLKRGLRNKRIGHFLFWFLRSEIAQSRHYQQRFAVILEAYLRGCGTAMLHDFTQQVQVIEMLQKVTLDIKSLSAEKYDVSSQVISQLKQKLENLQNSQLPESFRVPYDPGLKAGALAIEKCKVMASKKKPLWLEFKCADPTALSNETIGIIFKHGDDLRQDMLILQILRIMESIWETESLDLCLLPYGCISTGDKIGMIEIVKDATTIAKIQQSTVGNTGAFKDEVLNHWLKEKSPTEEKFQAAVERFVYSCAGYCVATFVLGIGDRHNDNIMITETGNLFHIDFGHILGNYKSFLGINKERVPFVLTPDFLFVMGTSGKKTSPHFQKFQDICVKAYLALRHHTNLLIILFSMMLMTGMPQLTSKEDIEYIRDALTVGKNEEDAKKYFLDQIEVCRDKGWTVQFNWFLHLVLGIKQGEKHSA

[7] = molecular target: Dual specificity mitogen-activated protein kinase kinase 1 (Homo sapiens) (UniProt Q02750); experiment: Inhibition of MKK1 assessed as residual activity at 1 uM
Sequence of Dual specificity mitogen-activated protein kinase kinase 1 (Homo sapiens) (Q02750 whole entry): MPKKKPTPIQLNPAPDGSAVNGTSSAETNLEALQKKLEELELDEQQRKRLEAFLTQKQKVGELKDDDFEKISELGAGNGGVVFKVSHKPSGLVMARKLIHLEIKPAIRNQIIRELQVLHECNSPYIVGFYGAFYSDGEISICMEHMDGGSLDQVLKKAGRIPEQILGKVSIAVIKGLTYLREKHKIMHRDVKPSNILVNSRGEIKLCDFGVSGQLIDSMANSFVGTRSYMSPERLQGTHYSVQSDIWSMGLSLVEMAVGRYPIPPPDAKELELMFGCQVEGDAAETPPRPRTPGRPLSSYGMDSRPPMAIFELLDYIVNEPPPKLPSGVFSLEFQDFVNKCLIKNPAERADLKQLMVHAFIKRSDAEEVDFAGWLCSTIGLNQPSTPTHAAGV

[8] = molecular target: Mitogen-activated protein kinase 14 (Homo sapiens) (UniProt Q16539); experiment: Inhibition of p38alpha assessed as residual activity at 1 uM
Sequence of Mitogen-activated protein kinase 14 (Homo sapiens) (Q16539 whole entry): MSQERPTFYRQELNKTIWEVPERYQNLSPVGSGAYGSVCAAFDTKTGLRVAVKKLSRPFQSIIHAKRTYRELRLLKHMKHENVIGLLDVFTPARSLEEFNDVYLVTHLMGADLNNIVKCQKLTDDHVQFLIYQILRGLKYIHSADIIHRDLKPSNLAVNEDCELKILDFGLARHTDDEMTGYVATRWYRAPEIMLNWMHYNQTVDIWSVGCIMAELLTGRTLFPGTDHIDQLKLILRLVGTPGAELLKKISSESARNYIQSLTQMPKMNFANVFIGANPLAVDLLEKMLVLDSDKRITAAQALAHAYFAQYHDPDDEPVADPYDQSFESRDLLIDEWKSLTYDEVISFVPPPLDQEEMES

[9] = molecular target: Mitogen-activated protein kinase 14 (Homo sapiens) (UniProt Q16539); experiment: Inhibition of p38alpha assessed as residual activity at 10 uM
[10] = molecular target: Ribosomal protein S6 kinase alpha-1 (Homo sapiens) (UniProt Q15418); experiment: Inhibition of RSK1 assessed as residual activity at 1 uM
Sequence of Ribosomal protein S6 kinase alpha-1 (Homo sapiens) (Q15418 whole entry): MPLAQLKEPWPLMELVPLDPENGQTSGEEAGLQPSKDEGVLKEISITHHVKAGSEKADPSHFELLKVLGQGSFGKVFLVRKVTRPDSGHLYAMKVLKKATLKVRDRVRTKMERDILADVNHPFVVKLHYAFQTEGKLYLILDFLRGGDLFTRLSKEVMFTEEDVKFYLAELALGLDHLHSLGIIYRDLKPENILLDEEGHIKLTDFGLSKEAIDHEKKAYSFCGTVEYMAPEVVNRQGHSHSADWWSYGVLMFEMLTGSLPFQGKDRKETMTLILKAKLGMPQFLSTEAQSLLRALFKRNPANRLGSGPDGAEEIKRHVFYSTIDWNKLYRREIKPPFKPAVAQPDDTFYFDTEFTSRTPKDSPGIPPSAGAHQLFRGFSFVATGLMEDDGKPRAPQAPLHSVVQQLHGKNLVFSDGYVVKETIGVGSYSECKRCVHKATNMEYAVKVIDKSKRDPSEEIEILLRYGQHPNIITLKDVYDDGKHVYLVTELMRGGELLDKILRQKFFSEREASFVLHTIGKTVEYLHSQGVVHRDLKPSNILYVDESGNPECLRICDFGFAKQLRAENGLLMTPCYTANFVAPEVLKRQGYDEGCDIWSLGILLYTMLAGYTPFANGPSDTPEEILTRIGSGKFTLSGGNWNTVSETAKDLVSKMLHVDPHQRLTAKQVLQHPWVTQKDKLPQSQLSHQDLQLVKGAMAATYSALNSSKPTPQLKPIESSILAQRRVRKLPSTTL

[11] = molecular target: Ribosomal protein S6 kinase alpha-1 (Homo sapiens) (UniProt Q15418); experiment: Inhibition of RSK1 assessed as residual activity at 10 uM
[12] = molecular target: High affinity nerve growth factor receptor (Homo sapiens) (UniProt P04629); experiment: Inhibition of TrkA assessed as residual activity at 10 uM
Sequence of High affinity nerve growth factor receptor (Homo sapiens) (P04629 33-796 limits assumed): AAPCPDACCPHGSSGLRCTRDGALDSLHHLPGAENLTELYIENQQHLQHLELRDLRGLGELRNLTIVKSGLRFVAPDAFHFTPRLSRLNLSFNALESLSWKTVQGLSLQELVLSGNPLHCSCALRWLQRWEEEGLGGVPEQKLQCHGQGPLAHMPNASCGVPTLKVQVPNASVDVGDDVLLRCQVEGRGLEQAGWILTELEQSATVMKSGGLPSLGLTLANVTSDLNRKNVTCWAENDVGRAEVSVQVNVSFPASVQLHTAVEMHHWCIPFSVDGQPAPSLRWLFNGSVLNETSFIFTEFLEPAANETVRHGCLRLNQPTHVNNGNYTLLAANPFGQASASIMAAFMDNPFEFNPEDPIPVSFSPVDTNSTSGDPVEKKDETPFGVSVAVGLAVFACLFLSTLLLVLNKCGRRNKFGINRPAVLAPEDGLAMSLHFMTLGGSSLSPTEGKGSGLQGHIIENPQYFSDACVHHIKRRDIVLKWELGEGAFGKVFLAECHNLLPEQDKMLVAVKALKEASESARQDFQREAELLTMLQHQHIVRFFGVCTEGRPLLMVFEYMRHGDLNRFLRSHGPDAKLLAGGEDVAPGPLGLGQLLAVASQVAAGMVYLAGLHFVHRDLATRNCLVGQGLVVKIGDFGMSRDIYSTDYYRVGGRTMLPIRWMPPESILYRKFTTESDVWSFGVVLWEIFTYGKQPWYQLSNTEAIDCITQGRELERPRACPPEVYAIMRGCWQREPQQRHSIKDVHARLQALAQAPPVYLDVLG

[13] = Inhibition of PKA assessed as residual activity at 1 uM
[14] = Inhibition of PKA assessed as residual activity at 10 uM
[15] = molecular target: Insulin receptor (Homo sapiens) (UniProt P06213); experiment: Inhibition of IR assessed as residual activity at 10 uM
[16] = molecular target: Misshapen-like kinase 1 (Homo sapiens) (UniProt Q8N4C8); experiment: Inhibition of MINK1 assessed as residual activity at 10 uM
[17] = molecular target: T1, Phosphatidylinositol 4,5-bisphosphate 3-kinase catalytic subunit alpha isoform; experiment: Inhibition of PI3K […] H1047R mutant-mediated PKB phosphorylation at Thr308 in human HCT116 cells after 15 mins by immunoblot analysis; format: cell-based, HCT-116
Outline: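 HCT-116 cells in MEM alpha with 10% FBS and penicillin/streptomycin, seeded, grown 1 day, then starved overnight serum-free. Inhibitor in DMSO (0.1% final) at varying concentrations for 15 min, then 500 nM insulin for 5 min. Lysates immunoblotted for phospho-PKB at Ser473 or Thr308.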

[18] = Cmax in CD1 mouse at 10 mg/kg, ip; format: ADME, organism-based; design: dose 10 mg/kg, route intraperitoneal; conditions: in vivo
Outline: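 Age-matched specific pathogen-free male CD-1 mice; single 10 mg/kg i.p. dose in 5% DMSO, 45% PEG-400, 20% 2-hydroxypropyl-β-cyclodextrin, 30% water. Blood sampled at multiple times post-dose; plasma taken after centrifugation (10 min, 6000 rpm, 20 °C). Plasma analysed by LC-MS/MS; parameters from non-compartmental analysis.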

[19] = system: SK-OV-3; experiment: Antitumor activity against human SKOV3 cells xenografted in nude NIH3 mouse assessed as tumor growth delay at 30 mg/kg, ip QD administered for 14 days relative to untreated control; format: functional; conditions: SK-OV-3, ip, 336 h, route intraperitoneal, read-out: GI
Outline: (§2)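 Female NIH III nude mice (age-matched, SPF) inoculated s.c. with 5 × 10⁶ SK-OV-3 cells in PBS. Dosing from ~150 mm³ tumours, 30 mg/kg i.p. q.d. for 14 days in 7.5% DMSO/42.5% PEG-400/20% 2-hydroxypropyl-β-cyclodextrin/30% water; vehicle controls. Volume (L × w²) × π/6 three times weekly; bodyweight daily; culled above 20% weight loss; 1-way ANOVA, Holm–Sidak.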

[20] = system: Mus musculus; experiment: Toxicity in NIH3 mouse xenografted with human SKOV3 cells assessed as body weight loss at 30 mg/kg, ip QD administered for 14 days; format: organism-based, SK-OV-3; design: dose 30 mg/kg, route intraperitoneal; conditions: in vivo, 336 h; outline: as §2
[21] = molecular target: Serine/threonine-protein kinase mTOR (Homo sapiens, UniProt P42345); experiment: Inhibition of mTOR

Cc1ccc([N+](=O)[O-])cc1S(=O)(=O)N(CCO)/N=C/c1cnn2ccc(C#N)cc12
IC50 [1]: 0.0013 µM | IC50 [2]: 0.051 µM | IC50 [3]: 0.14 µM | solubility [4]: 1.2 µg/mL (≈ 2.8 µM) | IC50 [5]: 0.0008 µM | IC50 [6]: 0.011 µM | Activity [7]: 65% | Activity [8]: 59% | Activity [9]: 13% | Activity [10]: 18% | Activity [11]: 5% | Activity [12]: 15% | Activity [13]: 59% | Activity [14]: 8% | Activity [15]: 14% | Activity [16]: 2% | IC50 [17]: 0.049 µM | Cmax [18]: 7.58 µM | inhibition in vivo at 30 mg/kg [19]: 49.9% | Activity [20]: 20% | IC50 [21]: 0.234 µM
